Experimental data taken from PubChem BioAssay AID2097 (Broad Institute, 2009).
About 120 (0.04%) of roughly 300,000 compounds were called active.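 Rule for the calls: active = more than half of replicate wells score below -50%, meaning over 50% inhibition versus plate controls; inconclusive = some replicates but at most half score below -50%; inactive = no replicate scores below -50%.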 What follows is part of a selection rich in actives, with near analogues and random picks from the rest.

The compounds below were run against Glycogen synthase kinase-3 beta (Homo sapiens) (UniProt P49841) (assay: blockers of GSK3B enzyme activity – biochemical, cell-free homogeneous, HTS, primary screen (AID 2097;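 note: 0% = median DMSO wells and -100% = median GW8510 positive control wells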)). Settings: GST-GSK3beta kinase, ADP-Glo luminescence, 60 min; at 10 µM; stronger effect = lower value.
Glycogen synthase kinase-3 beta (Homo sapiens), sequence (P49841 whole entry, looked up, the tested form may be a part): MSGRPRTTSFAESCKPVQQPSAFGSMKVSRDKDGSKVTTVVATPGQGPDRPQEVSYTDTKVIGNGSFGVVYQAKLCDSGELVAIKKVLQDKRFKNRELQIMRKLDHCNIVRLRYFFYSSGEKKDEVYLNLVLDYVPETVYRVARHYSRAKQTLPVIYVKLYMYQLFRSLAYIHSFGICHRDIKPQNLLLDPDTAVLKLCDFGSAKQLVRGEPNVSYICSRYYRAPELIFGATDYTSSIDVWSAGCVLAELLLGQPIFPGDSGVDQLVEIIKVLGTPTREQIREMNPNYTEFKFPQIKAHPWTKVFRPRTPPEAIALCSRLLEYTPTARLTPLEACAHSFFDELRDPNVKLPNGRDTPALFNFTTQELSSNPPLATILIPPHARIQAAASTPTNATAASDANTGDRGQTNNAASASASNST
Method in brief: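 Assay system: GST-fused GSK3beta enzyme, cell-free / Medium: Tris pH 7.5 buffer with MgCl2, DTT, BSA, heparin / Also added: peptide substrate plus 25 µM ATP (final) / Compound: 10 µM single point / Timing: kinase reaction with compound 60 min at room temperature / Detection: ADP-Glo luminescence / Benchmarks: DMSO neutral wells and GW8510 at 20 µM as positive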

Activity score (negative = inhibition), active:
COc1cc(/C=N\Nc2ccc([N+](=O)[O-])cn2)ccc1OCC(=O)O -70.1%
Nc1nonc1-n1nnc(C(=O)N/N=C\c2ccncc2)c1CN1CCCCC1 -94.2%
OCCCNc1nccc(-c2cc(Nc3cccc(Cl)c3)ncn2)n1 -98.4%

Activity score (negative = inhibition), inactive:
COc1ccc(C2OCC3(CO2)SC(=O)NC3=O)cc1OC (stereo not given) -1.61%
O=C(NCc1ccco1)/C(=C\c1cccc([N+](=O)[O-])c1)NC(=O)c1ccco1 -2.64%
Cc1c(C(=O)NCCN(C)C)oc2ccc(S(=O)(=O)N3CCCC3)cc12 -4.78%
CCCCC1S/C(=N/N=C/c2cccs2)NC1=O (stereo not given) 0.416%
COC(=O)c1ccc(CNC(=O)C2CCC(=O)N(Cc3cccc(F)c3)C2)cc1 (stereo not given) -6.3%
COCCn1c(C)cc(C(=O)CSc2nc3ccccc3c(=O)n2C(C)COC)c1C (stereo not given) -2.4%
COC(=O)/C(=C\Nc1ccccc1)NC(=O)c1ccc(Cl)cc1Cl 1.73%
Cc1ccc(C(=O)Nc2nc3ccc(Cl)cc3s2)o1 -1.18%
COc1ccccc1N(C)C(=O)c1cc(S(=O)(=O)N2CCc3ccccc32)cn1C 0.131%
CN(Cc1ccccc1)CC(O)COc1ccc(CNCc2cc3ccccc3s2)cc1 (stereo not given) 2.68%
COc1cc(C(=O)NCc2nnc(SCC(=O)Nc3nc4ccc(C)cc4s3)o2)cc(OC)c1OC -2.02%
CC(=O)N1CCSc2ccc(S(=O)(=O)N3CCC(C)CC3)cc21 1.34%
Cc1ccc([N+](=O)[O-])cc1S(=O)(=O)N1CCCN(C)CC1 -1.01%
O=C1C(=O)N(CCCN2CCOCC2)C(c2ccc([N+](=O)[O-])cc2)/C1=C(\O)c1ccc2c(c1)OCCO2 (stereo not given) 1.45%
CN(CCC1CCOCC1)C(=O)CC1C(=O)NCCN1Cc1cccc(F)c1 (stereo not given) -0.992%
CCN(C(=O)C1CCCN(c2nc(-c3ccc(OC)cc3)no2)C1)c1ccc(OC)cc1 (stereo not given) -3.3%
Cc1nc(SCC(=O)NC2CCCC2)[nH]c(=O)c1C 1.74%
CNC(=O)NC(=O)C(OC(=O)c1cccc(S(=O)(=O)N2CCCCC2)c1)c1ccccc1 (stereo not given) 1.44%
CN1C2CCC1/C(=C\c1ccccc1Cl)C(=O)/C2=C\c1ccccc1Cl 0.435%
COC(=O)C1=NNC2(c3ccc(C)cc3)C(=O)N(c3cccc(C)c3C)C(=O)C12 (stereo not given) 1.69%
COc1ccccc1-n1c(=S)[nH]c2c(sc(=S)n2-c2ccc(C)cc2C)c1=O -0.962%
CCN(CC(=O)Nc1ccccc1C(F)(F)F)C(=O)CSCc1c(C)noc1C -1.14%
CC(=O)N1CC[n+]2c(-c3ccc([N+](=O)[O-])cc3)csc21 -0.11%
Cc1c(NC(=S)NC(=O)CCc2ccccc2)c(=O)n(-c2ccccc2)n1C 0.697%
COc1ccc(CNS(=O)(=O)c2cc3c4c(c2)CCN4C(=O)CC3)cc1 0.199%
C[C@H](NC(=O)c1ccccc1Cl)C(=O)OCCOc1cccc(Cl)c1 -1.48%
O=[N+]([O-])c1ccc(NCCCN2CCOCC2)c(Cl)c1 -5.04%
N/C(=N\OC(=O)CCCC(=O)O)c1ncc(C(F)(F)F)cc1Cl 1.16%
CCn1cc(C(=O)NCCC(=O)NCCO)c(=O)c2cc3c(cc21)OCO3 -2.21%
Cc1cc(C)n2nc(C(=O)N(C)C(c3ccccc3)c3ccccc3)nc2n1 -1.04%
COc1ccc(NC(=O)CCC(=O)N2CCN(S(=O)(=O)c3ccc(C)cc3)CC2)c(OC)c1 -0.163%
COc1ccc(C)cc1Nc1n[n+](-c2ccccc2)c(-c2cccc(Cl)c2Cl)s1 1.38%
Cc1ccc(C2SCC(=O)N2c2ccccc2)cc1 (stereo not given) -1.18%
Cc1ccc(OCC(=O)Nc2ccc(C(=O)O)cc2NC(=O)COc2ccc(C)c(C)c2)cc1C 2.29%
CC(=O)c1ccc(NC(=S)N(Cc2ccccc2)C(C)C2CC2)cc1 (stereo not given) -0.731%
OCCCNc1nc(-c2ccccc2)c2cc(Cl)ccc2n1 0.00658%
O=C(CCCN1C(=O)CSc2ncccc21)N1CCN(c2cccc(C(F)(F)F)c2)CC1 -4.32%
O=C(CSc1ccc(-c2ccc(-n3cccn3)cc2)nn1)Nc1ccc([N+](=O)[O-])cc1 -1.44%
Cc1ccc(NC(=O)Cn2cccc2C2=NC(c3ccccc3)CO2)c(C)c1 (stereo not given) -1.16%
O=C(Nc1ccccc1)Nc1nnc(COc2ccccc2F)s1 0.847%
COc1ccc(-c2ccc(OC(=O)NC3CCS(=O)(=O)C3)cc2)cc1 (stereo not given) 1.32%
CCNC(=S)N(CCN(CC)CC)Cc1cc2cc3c(cc2[nH]c1=O)OCCO3 1.49%
Oc1c(Cl)cc(Cl)cc1/C=N/c1ncn[nH]1 0.992%
COc1ccc(C(=O)NC(C)Cn2nc(C)cc2C)cc1OC1CCN(C(C)=O)CC1 (stereo not given) -1.16%
CC(C)Cc1ccc(C(C)C(=N)N)cc1 (stereo not given) -0.885%
O=C(N/N=C/c1ccccc1O)/C(=C/c1ccccc1)CCO 0.241%
C=CCOc1c2ccc(C(=O)N(CC)c3ccc(OC)cc3)cc2nn1C 0.746%
COc1cc(CN2CCC(n3nccc3NC(=O)CCCc3ccccc3)CC2)ccc1O 1.56%
Cc1ccn2c(=O)c(NC(=O)c3cccc4ccccc34)c(C)nc2c1 -0.598%
COc1ccc(N(CC(=O)N2CCCCCC2)S(=O)(=O)c2ccccc2)cc1 -4.12%
COc1ccc(C(=O)C2CCCN(C(=O)c3ccc(OC)o3)C2)c(C)c1 (stereo not given) 0.0837%
COc1ccccc1CNC(=O)C1CCN(S(=O)(=O)c2ccc3c(c2)OCCO3)CC1 -1.16%
CCCc1ccc(OCC(O)CN2CCN(C(=O)OCC)CC2)cc1 (stereo not given) 4.1%
COc1cccc(CCNC(=O)COc2cccc3c2OC(C)(C)C3)c1 1.98%
COc1ccc(S(=O)(=O)NCCCCOc2ccc(Cl)cc2)cc1 -0.131%
CCc1nn(CCCC(=O)Nc2ccc(C)cc2C)c(=O)c2cc3occc3n12 2.31%
Cc1cccc(NC(=O)C2CC(=O)OC23CCCC3)c1 (stereo not given) 2.08%
O=[N+]([O-])c1ccccc1S(=O)(=O)Nc1cccc2cccnc12 0.31%
O=C(CCN1C(=O)C2C3C=CC(C3)C2C1=O)Oc1ccc2ccccc2c1 (stereo not given) 1.85%
CN1CCN(/N=C/c2ccc(-c3ccc([N+](=O)[O-])cc3)o2)CC1 -0.646%
COc1ccccc1C(=O)N(C1=NC(C)CS1)c1ccc(Cl)cc1 (stereo not given) 6.2%
COc1nc(Oc2ccc(=O)n(C)n2)nc(N(C)C)n1 0.382%
CCC1(c2ccccc2)NC(=O)N(CC(=O)Nc2ccccc2C(=O)NC2CCCC2)C1=O (stereo not given) 1.66%
C[C@H](NC(=O)[C@@H]1Cc2ccccc2CN1C(=O)OC(C)(C)C)C(=O)NC1CCCC1 0.0958%
O=C(N/N=C/c1cccc(O)c1)c1cc2c(ccc3ccccc32)o1 -3.92%
CC(C)n1cnc2c(Nc3cccc(Cl)c3)nc(N(CCO)CCCO)nc21 -11.5%
Cc1ccc(C(=O)NC2CCN(C(=O)Nc3ccccc3Cl)CC2)cc1 2.37%
CCN(CC)S(=O)(=O)c1ccc2c3c(cccc13)C(=O)S2 -2.37%
C/C(CC(=O)NCc1ccc(Cl)cc1)=N\NC(=O)COc1ccc(C)cc1Br -2.78%
COc1ccccc1N1CCC(N2CCN(CC(C)(C)C)C(CCO)C2)CC1 (stereo not given) -1.04%
CCOC(=O)C1=C(CC)Nc2ccccc2N=C1NC(=O)c1cccc(S(=O)(=O)N2CCCC2)c1 3.96%
O=c1c2c(ncn1Cc1ccccc1)nc1n2CCC1 -1.79%
COCc1ccc(C(=O)N2CCc3c([nH]c4ccccc34)C2c2ccccn2)s1 (stereo not given) 1.6%
CSC1=NC2(C)CCCCC2C12C=CC(=O)C=C2 (stereo not given) 2.87%
O=C1COc2ccc(C(=O)COC(=O)C3CC(O)CN3S(=O)(=O)c3ccc(Cl)cc3)cc2N1 (stereo not given) 1.53%
CCOc1ccc(NC(=O)c2ccc(NC(=O)CN3C(=O)C(=O)N(CC(C)C)C3=O)cc2)cc1 0.0927%
C=CCn1cc(C(=O)NCc2ccc(Cl)cc2)c(=O)c2cc(S(=O)(=O)N(CC)CC)ccc21 4.27%
Cc1nn(-c2ccccc2)c2c1c(C)c(CCC(=O)NCC1CCCO1)c(=O)n2C (stereo not given) -0.881%
Cc1cccc(-c2nc3c(c(SCC(=O)N4CCOCC4)n2)CCCC3)c1 -0.852%
NC(=O)C[n+]1cccc(C(N)=O)c1 2.13%
CC(=O)Nc1cccc(C(=O)OCC(=O)c2ccc3c(c2)OCO3)c1 0.7%
Nc1nonc1-n1nnc(C(=O)N/N=C/c2ccccc2O)c1CN1CCCC1 -36.9%
NNC(=O)c1nnn(-c2nonc2N)c1CN1CCCC1 2.11%
Cc1ccc(S(=O)(=O)/N=S(\C)C(C)C)cc1 (stereo not given) -3.78%
CCc1nnc(NC(=O)CSCc2cc(=O)n3cc(C)sc3n2)s1 1.76%
CCO[C@@H]1OC(C(=O)NC2CC2)=C[C@H](C)[C@H]1CCCO 1.19%
COC(=O)c1ccc2c(C(C)(C)O)c(C(C)(C)O)[nH]c2c1 0.923%
